Test results published in publication PMC9762201 (Current Research in Pharmacology and Drug Discovery, 2022).
“Also recorded” adds a separate entry of the source.

Tests used:
α1A-AR [1] = target: T1, α1A-AR (Homo sapiens, UniProt P35348); assay type: binding
T1 sequence (P35348 1-466): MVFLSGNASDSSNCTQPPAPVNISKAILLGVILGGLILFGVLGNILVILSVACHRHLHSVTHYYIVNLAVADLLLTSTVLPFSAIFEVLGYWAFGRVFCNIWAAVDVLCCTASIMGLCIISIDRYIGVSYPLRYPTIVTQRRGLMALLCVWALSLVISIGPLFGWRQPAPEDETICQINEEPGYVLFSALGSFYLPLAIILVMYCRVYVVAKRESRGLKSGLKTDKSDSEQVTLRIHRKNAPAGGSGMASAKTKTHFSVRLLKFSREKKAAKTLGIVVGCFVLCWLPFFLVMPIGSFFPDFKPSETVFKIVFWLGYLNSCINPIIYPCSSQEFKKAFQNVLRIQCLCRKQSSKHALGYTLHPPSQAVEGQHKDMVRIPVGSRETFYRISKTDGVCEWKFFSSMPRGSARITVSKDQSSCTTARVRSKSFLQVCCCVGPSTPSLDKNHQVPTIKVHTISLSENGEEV

α1B-AR [2] = test: cAMP assay in Rat-1 fibroblasts expressing α1B-AR; assay type: cell-based; settings: Cmpd-3 10^−7 to 10^−5 M
How it was run: (§1)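 Rat-1 fibroblasts expressing one α1-AR subtype were plated serum-free at about 2.4 x 10^4 cells/well and rested overnight. They were preincubated 2 h at 37 °C with 10 μM propranolol, 0.1 μM rauwolscine and test compound. IBMX (100–200 μM) and NE or Epi were then added for 2 h, either as an agonist dose-response or at a fixed 10^-4 M. Cells were extracted in 0.1 M HCl for 20 min at RT, centrifuged at 1000 g, and cAMP was measured by EIA.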

α2A-AR = target: T2, α2A-AR (Homo sapiens, UniProt P08913); assay type: binding; settings: Cos-1 membranes
T2 sequence (P08913 1-465): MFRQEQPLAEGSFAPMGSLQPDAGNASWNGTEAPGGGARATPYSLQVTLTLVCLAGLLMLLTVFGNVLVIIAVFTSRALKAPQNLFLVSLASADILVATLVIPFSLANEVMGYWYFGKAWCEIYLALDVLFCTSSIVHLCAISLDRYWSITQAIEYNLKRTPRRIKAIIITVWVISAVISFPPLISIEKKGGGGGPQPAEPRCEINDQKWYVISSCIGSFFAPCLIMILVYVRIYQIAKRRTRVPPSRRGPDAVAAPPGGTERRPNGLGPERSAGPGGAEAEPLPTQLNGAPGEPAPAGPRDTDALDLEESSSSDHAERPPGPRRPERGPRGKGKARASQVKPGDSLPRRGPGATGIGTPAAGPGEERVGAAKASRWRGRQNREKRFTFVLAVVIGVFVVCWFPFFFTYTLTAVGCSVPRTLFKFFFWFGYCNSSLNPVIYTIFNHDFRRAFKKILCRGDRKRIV

α1B-AR [3] = test: Total inositol phosphate assay, cells expressing α1B-AR; assay type: cell-based; settings: data not shown
How it was run: (§2)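 Cells expressing a single α1-AR subtype were seeded in DMEM at about 5 x 10^4 cells/well and rested overnight at 37 °C. They were labelled overnight with 3H-inositol, washed, and placed in serum-free DMEM with 10 mM LiCl (final) for 1 h. NE or Epi (one dose per well) plus test compound at one or several concentrations were added for 1 h at 37 °C. Total inositol phosphates were measured by anion-exchange chromatography.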

5-HT7A = 5-HT7A (Homo sapiens, UniProt P34969); test: Psychoactive Drug Screening program GPCR binding screen, 5-HT7A
Chain of 5-HT7A (P34969 1-445 isoform P34969-2): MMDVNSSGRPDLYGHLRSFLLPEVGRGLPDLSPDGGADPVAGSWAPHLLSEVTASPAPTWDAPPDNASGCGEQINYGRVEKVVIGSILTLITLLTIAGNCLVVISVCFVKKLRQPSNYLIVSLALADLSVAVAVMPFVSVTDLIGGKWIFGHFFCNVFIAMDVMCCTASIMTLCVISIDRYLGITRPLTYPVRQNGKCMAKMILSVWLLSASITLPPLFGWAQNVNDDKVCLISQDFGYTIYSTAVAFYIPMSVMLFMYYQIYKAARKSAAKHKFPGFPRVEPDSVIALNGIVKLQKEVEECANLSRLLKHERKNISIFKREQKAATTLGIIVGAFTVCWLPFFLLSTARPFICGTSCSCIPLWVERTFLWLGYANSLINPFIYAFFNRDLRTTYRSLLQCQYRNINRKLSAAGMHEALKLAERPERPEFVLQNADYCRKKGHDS

3XTG mice = settings: 2.6 mg/kg, q.d., PO, 3 or 6 months, ref Perez, 2021b; cited from earlier work
α1D-AR [4] = target: T3, α1D-AR (Homo sapiens, UniProt P25100); test: Total inositol phosphate assay, cells expressing α1D-AR; assay type: cell-based; settings: data not shown
T3 sequence (P25100 1-572): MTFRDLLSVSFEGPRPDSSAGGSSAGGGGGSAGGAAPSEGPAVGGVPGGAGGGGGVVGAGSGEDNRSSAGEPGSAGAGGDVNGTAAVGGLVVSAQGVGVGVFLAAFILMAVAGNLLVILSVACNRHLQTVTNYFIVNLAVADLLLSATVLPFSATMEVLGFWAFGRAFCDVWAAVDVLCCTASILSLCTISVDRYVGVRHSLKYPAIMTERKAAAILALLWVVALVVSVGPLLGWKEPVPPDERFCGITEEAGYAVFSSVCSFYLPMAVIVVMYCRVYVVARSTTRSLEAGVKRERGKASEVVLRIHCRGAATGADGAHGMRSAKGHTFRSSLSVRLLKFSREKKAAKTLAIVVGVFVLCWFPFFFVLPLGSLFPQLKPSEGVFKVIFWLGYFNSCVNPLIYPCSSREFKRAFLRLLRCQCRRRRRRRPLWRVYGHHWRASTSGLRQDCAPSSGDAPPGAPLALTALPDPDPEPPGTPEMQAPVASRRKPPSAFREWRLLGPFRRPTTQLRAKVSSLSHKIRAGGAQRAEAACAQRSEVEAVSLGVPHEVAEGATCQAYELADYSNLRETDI
How it was run: as §2

α1A-AR [5] = test: cAMP assay and PAM assay in Rat-1 fibroblasts expressing α1A-AR; assay type: cell-based
[6] = test system: phosphorylation of CREB at Ser133; test: p-CREB; assay type: cell-based; settings: 10^−8 M; NE 10^−4 M; propranolol and rauwolscine present
α1D-AR [7] = target: T3, α1D-AR; test: cAMP assay in Rat-1 fibroblasts expressing α1D-AR; assay type: cell-based; settings: Cmpd-3 10^−6, 10^−5 M
How it was run: as §1

α1B-AR [8] = assay type: binding; settings: 0.5 mM GTP
[9] = 2.6 mg/kg, q.d., PO; 3 or 6 months of dosing; 3XTG mice; ref Perez, 2021b; cited from earlier work
α1A-AR [10] = target: T1, α1A-AR; test: 3H-NE binding potentiation, membranes from Rat-1 fibroblasts expressing α1A-AR
α1D-AR [11] = target: T3, α1D-AR; assay type: binding
α1A-AR [12] = target: T1, α1A-AR; test: Total inositol phosphate assay in Rat-1 fibroblasts expressing α1A-AR; assay type: cell-based
[13] = compound 10^−5 M, absence of GTP, 125I-HEAT

Structure (SMILES): CC(C)Cc1c(OCC2=NCCN2)cccc1N(C)S(C)(=O)=O.Cl [Cmpd-3, N-(3-((4,5-Dihydro-1H-imidazol-2-yl)methoxy)-2-isobutylphenyl)-N-methylmethanesulfonamide hydrochloride]
- extent of inhibition of 125I-HEAT binding at α1A-AR (α1A-AR [1]; 0.5 mM GTP): could not fully inhibit; also recorded: incomplete inhibition
- fraction of receptor in the high affinity state of NE in presence of compound (α1A-AR [1]; compound 10^−5 M, absence of GTP): 55%
- effect on NE binding at α1A-AR (α1A-AR [1]; [13]): stabilizes the high affinity binding site of NE
- effect on binding profile of Epi at α1A-AR (α1A-AR [1]; [13]): no effect
- effect on NE or Epi-mediated cAMP response at α1B-AR (α1B-AR [2]): no effect; also recorded: does not change the potency or the Emax
- extent of inhibition of 3H-RX821002 binding at α2A-AR (α2A-AR): fully inhibited
- effect on NE or Epi-mediated IP signal at α1B-AR (α1B-AR [3]): no effect
- Ki (5-HT7A): 6 µM
- effect on long-term potentiation and cognitive behavior (3XTG mice): statistically increased
- effect on NE or Epi-mediated IP signal at α1D-AR (α1D-AR [4]): no effect
- effect on Epi-mediated cAMP response at α1A-AR (α1A-AR [5]; Epi dose-response, propranolol and rauwolscine present): did not affect
- PAM activity (NE-mediated cAMP potentiation, PAM assay) (α1A-AR [5]; NE 10^−4 M held constant, compound dose-response): display PAM effect
- effect on NE-mediated cAMP response at α1A-AR (α1A-AR [5]; NE dose-response, propranolol and rauwolscine present): potentiated; also recorded: increases the Emax
- intrinsic (basal) agonist activity, cAMP (α1A-AR [5]; compound alone, dose-response): cannot stimulate; also recorded: do not show any basal activity
- effect on NE-mediated p-CREB levels [6]: significantly potentiated; also recorded: increases
- effect on NE or Epi-mediated cAMP response at α1D-AR (α1D-AR [7]): no effect; also recorded: does not change the potency or the Emax
- binding at α1B-AR (125I-HEAT competition) (α1B-AR [8]): did not display any binding; also recorded: does not bind
- effect on systolic blood pressure [9]: failed to change
- EC50 (α1A-AR [10]): 0.0001 µM
- Ki (α1D-AR [11]): 30 µM
- difference in binding selectivity between the α1-AR subtypes (α1D-AR [11]; α1A-AR versus α1B-/α1D-AR): 1000 fold
- effect on Epi-mediated inositol phosphate signal at α1A-AR (α1A-AR [12]): no effect; also recorded: does not affect
- effect on NE-mediated inositol phosphate signal at α1A-AR (α1A-AR [12]): no effect; also recorded: does not affect
- intrinsic (basal) agonist activity, inositol phosphate (α1A-AR [12]; compound alone, dose-response): cannot stimulate; also recorded: do not show any basal activity
